Laboratory results published in article PMC5242172 (Pharmacology Research & Perspectives, 2016).
Like-named read-outs stand apart in the source and are kept apart here.

Key:
[1] = target: bovine heart mitochondrial complex I (Bos taurus, UniProt P03887+P17694+P42026); test: Complex I activity; type: biochemical
[2] = tested on: NCI-H23 cells; test: Cellular ATP measurement; type: cell-based, human; conditions: NCI-H23, 6 h of treatment
Summary of the method: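 NCI-H23 cells in RPMI 1640 with 5% FBS were plated at 1–2 × 10^5 cells/mL and incubated overnight at 37°C, 5% CO2. Test compound diluted in medium was added for 6 h, with final DMSO below 1%. Lysis buffer and substrate were added, and luciferase-based luminescence was read. ATP was expressed as % of solvent-treated wells; mean ± SEM, n = 3.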

[3] = tested on: NCI-H23 cells; test: Cellular oxygen consumption rate; type: cell-based, human; conditions: NCI-H23, 1 h after drug
[4] = tested on: panel of 39 human cancer cell lines (JFCR39); test: Growth inhibition profile, summary over the JFCR39 panel; type: cell-based
[5] = tested on: NCI-H23 cells; test: Viable cell number; type: cell-based, human; conditions: NCI-H23, 6 h of treatment
Summary of the method: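 NCI-H23 cells were grown in RPMI 1640 with 5% FBS at 37°C, 5% CO2, and exposed to test compound (DMSO stocks 10 or 100 mmol/L) for 6 h. Viable cells were counted by trypan blue exclusion on an automated cell counter and expressed as % of nontreated control; mean ± SEM, n = 3.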

[6] = tested on: xenograft tumors; conditions: ref Kojima et al. 2014; cited from earlier work
[7] = tested on: mitochondrial complexes (complex II–V); test: Activities of OxPhos complexes II-V; type: biochemical; conditions: II + III, IV, V (Fig. S2)
[8] = tested on: mitochondrial DNA-deficient (ρ0) NCI-H23 cells; test: Growth of ρ0 versus ρ+ cells, sulforhodamine B assay; type: cell-based, human; conditions: NCI-H23 ρ0 vs ρ+, 48 h

bovine heart mitochondrial complex I, sequence (P03887 whole entry): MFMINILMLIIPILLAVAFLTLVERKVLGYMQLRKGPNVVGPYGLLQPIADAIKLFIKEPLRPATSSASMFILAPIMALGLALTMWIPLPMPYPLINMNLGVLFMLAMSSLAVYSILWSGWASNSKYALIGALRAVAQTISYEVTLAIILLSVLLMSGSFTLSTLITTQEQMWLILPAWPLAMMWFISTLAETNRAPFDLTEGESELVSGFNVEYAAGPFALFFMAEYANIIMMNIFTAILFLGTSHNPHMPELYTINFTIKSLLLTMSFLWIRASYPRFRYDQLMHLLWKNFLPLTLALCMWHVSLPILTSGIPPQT
bovine heart mitochondrial complex I, sequence (P42026 38-216): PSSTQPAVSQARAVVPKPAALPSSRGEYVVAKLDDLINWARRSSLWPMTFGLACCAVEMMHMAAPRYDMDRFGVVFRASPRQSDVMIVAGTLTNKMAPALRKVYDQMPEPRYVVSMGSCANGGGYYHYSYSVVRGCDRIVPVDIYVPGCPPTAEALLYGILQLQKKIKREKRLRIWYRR
bovine heart mitochondrial complex I, sequence (P17694 34-463): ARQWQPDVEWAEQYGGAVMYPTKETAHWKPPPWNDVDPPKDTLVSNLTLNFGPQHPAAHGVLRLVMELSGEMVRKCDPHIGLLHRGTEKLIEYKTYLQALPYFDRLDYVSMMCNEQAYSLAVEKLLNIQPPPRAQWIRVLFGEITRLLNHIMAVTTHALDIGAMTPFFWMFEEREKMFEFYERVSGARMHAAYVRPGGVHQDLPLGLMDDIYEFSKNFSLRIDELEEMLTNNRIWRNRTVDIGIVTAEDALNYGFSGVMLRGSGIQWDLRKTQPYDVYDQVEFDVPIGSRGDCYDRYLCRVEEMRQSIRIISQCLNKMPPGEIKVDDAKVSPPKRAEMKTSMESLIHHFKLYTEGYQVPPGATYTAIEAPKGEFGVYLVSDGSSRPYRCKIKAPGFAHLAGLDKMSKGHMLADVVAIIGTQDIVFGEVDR

## COc1cc2c(cc1OC)[C@@H]1C(=O)c3ccc4c(c3O[C@@H]1CO2)C=CC(C)(C)O4 [Deguelin, reference compound]
[1]
  IC50: 40 nM

## CN(C)c1cccc2c(S(=O)(=O)NCCCCCCCCC[C@@H](O)[C@H]3CC[C@H]([C@H](O)CCCCCCCCCCNC(=O)c4ccsc4)O3)cccc12 [JCI-13291, N‐[(R)‐11‐((2R,5R)‐5‐{(R)‐10‐[5‐(Dimethylamino)naphthalene‐1‐sulfonamido]‐1‐hydroxydecyl}tetrahydrofuran‐2‐yl)‐11‐hydroxyundecyl]thiophene‐3‐carboxamide]
[2]
  effect on intracellular ATP content: depleted intracellular ATP content
[3]
  effect on cellular oxygen consumption rate: inhibited the aerobic aspiration of NCI‐H23 cells

## CCCCCCCCCCCC[C@@H](O)[C@H]1CC[C@H]([C@H](O)CCCCCCCCCCNC(=O)c2ccsc2)O1 [JCI-20679, N‐((R)‐11‐Hydroxy‐11‐{(2R,5R)‐5‐[(R)‐1‐hydroxytridecyl]tetrahydrofuran‐2‐yl}undecyl)thiophene‐3‐carboxamide]
[2]
  effect on intracellular ATP content: ATP depletion by JCI‐20679 in a dose‐dependent manner
[3]
  effect on cellular oxygen consumption rate: inhibited the oxygen consumption of NCI‐H23 cells in a dose‐dependent manner
[4]; 48 h, read-out: MG-MID, the mean of log GI50 values for 39 cell lines (converted)
  GI50: 2750 nM
[4]; read-out: mean GI50 within the JFCR39 panel
  GI50: 2750 nM
[1]
  IC50: 170 nM
[1]; ratio of IC50 values
  complex I inhibition, activity relative to rotenone: seven times less activity than rotenone
  complex I inhibition, times greater activity than phenformin: 6000 times
  complex I inhibition, times greater activity than solamin: 30 times
[5]
  viable cell number: hardly changed
[6]
  antitumor activity in mouse xenograft models: more potent antitumor activity than solamin
  side effects in mouse xenograft models: no severe side effects
[7]
  inhibition of mitochondrial complexes II–V: None of the other mitochondrial complexes (complex II–V) were inhibited
[8]
  sensitivity of ρ0 cells compared with ρ+ cells: more resistant

## C=C(C)[C@H]1Cc2c(ccc3c2O[C@@H]2COc4cc(OC)c(OC)cc4[C@@H]2C3=O)O1 [Rotenone, reference compound]
[3]
  effect on cellular oxygen consumption rate: inhibited the oxygen consumption of NCI‐H23 cells in a dose‐dependent manner
